Reference: ChEMBL document CHEMBL1806473, “Structure-based optimization of click-based histone deacetylase inhibitors” (Eur J Med Chem, 2011)

What was measured:
[1] = tested on: SNB-19; test: Cytotoxicity against human SNB19 cells; assay type: cell-based
In short: (§1)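 Screened by NCI in its in vitro disease-oriented human tumour cell line panel. Compounds tested at five concentrations (100, 10, 1.0, 0.1 and 0.01 μM). Growth read by sulforhodamine B (SRB) signal. GI50 is the concentration reducing growth of treated cells to half that of control cells during the drug incubation.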

[2] = tested on: TK-10; test: Cytotoxicity against human TK10 cells; assay type: cell-based; in short: as §1
[3] = tested on: KM12; test: Cytotoxicity against human KM12 cells; assay type: cell-based
[4] = tested on: ACHN; test: Cytotoxicity against human ACHN cells; assay type: cell-based
[5] = tested on: IGROV-1; test: Cytotoxicity against human IGROV1 cells; assay type: cell-based
[6] = tested on: UACC-257; test: Cytotoxicity against human UACC257 cells; assay type: cell-based; in short: as §1
[7] = tested on: HCT-15; test: Cytotoxicity against human HCT15 cells; assay type: cell-based
In short: (§2)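 Tested in the NCI in vitro disease-oriented human tumour cell line screen, with screening performed by NCI. Growth was read by SRB signal over the drug incubation period at five concentrations: 100, 10, 1.0, 0.1 and 0.01 μM. GI50 is the concentration that reduces growth of treated cells to half that of control cells.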

[8] = tested on: CCRF-CEM; test: Antiproliferative activity against human CCRF-CEM cells by SRB assay; assay type: functional
In short: (§3)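 Tested in the NCI in vitro human tumor cell line screen, run by the National Cancer Institute. Each compound was given at five concentrations (100, 10, 1.0, 0.1 and 0.01 μM). GI50 is the drug concentration that reduces growth of treated cells to half that of control cells during drug incubation, judged from the SRB signal.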

[9] = tested on: COLO 205; test: Antiproliferative activity against human COLO205 cells by SRB assay; assay type: functional; in short: as §3
[10] = tested on: MCF7; test: Cytotoxicity against human MCF7 cells; assay type: cell-based
[11] = tested on: NCI-H522; test: Antiproliferative activity against human NCI-H522 cells by SRB assay; assay type: functional; in short: as §3
[12] = tested on: RPMI-8226; test: Antiproliferative activity against human RPMI8226 cells by SRB assay; assay type: functional; in short: as §3
[13] = tested on: RPMI-8226; test: Cytotoxicity against human RPMI8226 cells; assay type: cell-based; in short: as §2
[14] = Antiproliferative activity against human Hs 578T cells by SRB assay; assay type: functional; in short: as §3
[15] = tested on: KM12; test: Antiproliferative activity against human KM12 cells by SRB assay; assay type: functional; in short: as §3
[16] = target: Histone deacetylase; test: Inhibition of HDAC in human HeLa cells using Ac-Arg-Gly-Lys(Ac)-AMC as fluorescent substrate after 20 mins by fluorescence assay; assay type: cell-based
[17] = tested on: PC-3; test: Antiproliferative activity against human PC3 cells by SRB assay; assay type: functional; in short: as §3
[18] = tested on: CAKI-1; test: Antiproliferative activity against human Caki1 cells by SRB assay; assay type: functional; in short: as §3
[19] = tested on: RXF 393; test: Cytotoxicity against human RXF393 cells; assay type: cell-based; in short: as §2
[20] = tested on: MOLT-4; test: Cytotoxicity against human MOLT4 cells; assay type: cell-based
[21] = tested on: SK-MEL-5; test: Antiproliferative activity against human SK-MEL-5 cells by SRB assay; assay type: functional; in short: as §3
[22] = tested on: SK-MEL-28; test: Cytotoxicity against human SK-MEL-28 cells; assay type: cell-based
[23] = tested on: SF-295; test: Cytotoxicity against human SF295 cells; assay type: cell-based; in short: as §2
[24] = tested on: HOP-62; test: Antiproliferative activity against human HOP62 cells by SRB assay; assay type: functional; in short: as §3
[25] = tested on: HCT-116; test: Cytotoxicity against human HCT116 cells; assay type: cell-based; in short: as §2
[26] = tested on: UACC-62; test: Cytotoxicity against human UACC62 cells; assay type: cell-based; in short: as §1
[27] = tested on: MOLT-4; test: Antiproliferative activity against human MOLT4 cells by SRB assay; assay type: functional; in short: as §3
[28] = tested on: SK-MEL-5; test: Cytotoxicity against human SK-MEL-5 cells; assay type: cell-based
[29] = tested on: HCC 2998; test: Cytotoxicity against human HCC2998 cells; assay type: cell-based; in short: as §2
[30] = tested on: T47D; test: Cytotoxicity against human T47D cells; assay type: cell-based; in short: as §1
[31] = tested on: UO-31; test: Cytotoxicity against human UO31 cells; assay type: cell-based; in short: as §1
[32] = tested on: SNB-75; test: Antiproliferative activity against human SNB75 cells by SRB assay; assay type: functional
In short: (§4)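 Cell growth was tested in the NIH in vitro disease-oriented human tumor cell line screen, which NCI ran for these compounds. Compounds were tested at five concentrations (100, 10, 1.0, 0.1 and 0.01 μM), and growth was read by SRB signal. GI50 is the drug concentration that reduces growth of treated cells to half that of control cells during drug incubation.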

[33] = tested on: HOP-92; test: Antiproliferative activity against human HOP92 cells by SRB assay; assay type: functional; in short: as §3
[34] = tested on: NCI-H522; test: Cytotoxicity against human NCI-H522 cells; assay type: cell-based; in short: as §2
[35] = tested on: SNB-19; test: Antiproliferative activity against human SNB19 cells by SRB assay; assay type: functional; in short: as §3
[36] = tested on: OVCAR-4; test: Antiproliferative activity against human OVCAR4 cells by SRB assay; assay type: functional; in short: as §3
[37] = tested on: IGROV-1; test: Antiproliferative activity against human IGROV1 cells by SRB assay; assay type: functional; in short: as §3
[38] = tested on: U-251; test: Cytotoxicity against human U251 cells; assay type: cell-based; in short: as §1
[39] = tested on: HL-60(TB); test: Cytotoxicity against human HL-60(TB) cells; assay type: cell-based
[40] = tested on: SNB-75; test: Cytotoxicity against human SNB75 cells; assay type: cell-based; in short: as §1
[41] = tested on: K562; test: Cytotoxicity against human K562 cells; assay type: cell-based
[42] = tested on: NCI-H226; test: Antiproliferative activity against human NCI-H226 cells by SRB assay; assay type: functional; in short: as §3
[43] = tested on: UACC-257; test: Antiproliferative activity against human UACC257 cells by SRB assay; assay type: functional; in short: as §4
[44] = tested on: HT-29; test: Antiproliferative activity against human HT-29 cells by SRB assay; assay type: functional; in short: as §3
[45] = tested on: SK-MEL-2; test: Antiproliferative activity against human SK-MEL-2 cells by SRB assay; assay type: functional; in short: as §3
[46] = tested on: A549; test: Antiproliferative activity against human A549 cells by SRB assay; assay type: functional; in short: as §3
[47] = tested on: HL-60(TB); test: Antiproliferative activity against human HL-60(TB) cells by SRB assay; assay type: functional; in short: as §2
[48] = Cytotoxicity against human Hs 578T cells; assay type: cell-based
[49] = tested on: OVCAR-8; test: Cytotoxicity against human OVCAR8 cells; assay type: cell-based
[50] = tested on: HCC 2998; test: Antiproliferative activity against human HCC2998 cells by SRB assay; assay type: functional; in short: as §3
[51] = tested on: OVCAR-8; test: Antiproliferative activity against human OVCAR8 cells by SRB assay; assay type: functional; in short: as §3
[52] = tested on: OVCAR-3; test: Cytotoxicity against human OVCAR3 cells; assay type: cell-based; in short: as §2
[53] = tested on: SN12C; test: Cytotoxicity against human SN12C cells; assay type: cell-based; in short: as §1

CC(/C=C/c1ccccc1)n1cc(/C=C/C(=O)NO)nn1 (configuration not stated)
LC50 [1]: 37.6 µM | LC50 [2]: 31.9 µM | LC50 [3]: 6.82 µM | LC50 [4]: 5.86 µM | LC50 [5]: 5.74 µM | LC50 [6]: > 100 µM | LC50 [7]: 42.8 µM | GI50 [8]: 0.442 µM | GI50 [9]: 0.469 µM | LC50 [10]: > 100 µM | GI50 [11]: 0.173 µM | GI50 [12]: 0.407 µM | LC50 [13]: > 100 µM | GI50 [14]: 0.692 µM | GI50 [15]: 1.29 µM | IC50 [16]: 0.062 µM | GI50 [17]: 0.89 µM | GI50 [18]: 0.401 µM | LC50 [19]: > 100 µM | LC50 [20]: > 100 µM | GI50 [21]: 0.573 µM | LC50 [22]: 24.5 µM | LC50 [23]: > 100 µM | GI50 [24]: 1.34 µM | LC50 [25]: 3.81 µM | LC50 [26]: 7.99 µM | GI50 [27]: 0.377 µM | LC50 [28]: 4.52 µM | LC50 [29]: 6.91 µM | LC50 [30]: 7.63 µM | LC50 [31]: 66.7 µM | GI50 [32]: 0.924 µM | GI50 [33]: 0.677 µM | LC50 [34]: 3.62 µM | GI50 [35]: 1.87 µM | GI50 [36]: 0.636 µM | GI50 [37]: 0.564 µM | LC50 [38]: 4.5 µM | LC50 [39]: > 100 µM | LC50 [40]: 33.9 µM | LC50 [41]: > 100 µM | GI50 [42]: 2.35 µM | GI50 [43]: 1.35 µM | GI50 [44]: 0.325 µM | GI50 [45]: 0.614 µM | GI50 [46]: 1.47 µM | GI50 [47]: 0.269 µM | LC50 [48]: > 100 µM | LC50 [49]: 6.91 µM | GI50 [50]: 0.927 µM | GI50 [51]: 0.232 µM | LC50 [52]: 7.33 µM | LC50 [53]: > 100 µM

CC(C)C(/C=C/c1ccccc1)n1cc(/C=C/C(=O)NO)nn1 (configuration not stated)
LC50 [1]: 66.6 µM | LC50 [2]: > 100 µM | LC50 [3]: 9.53 µM | LC50 [4]: 71.1 µM | LC50 [5]: 31.6 µM | LC50 [6]: 88.3 µM | LC50 [7]: > 100 µM | GI50 [8]: 0.351 µM | GI50 [9]: 0.932 µM | LC50 [10]: > 100 µM | GI50 [11]: 0.582 µM | GI50 [12]: 0.317 µM | LC50 [13]: > 100 µM | GI50 [15]: 1.22 µM | IC50 [16]: 0.022 µM | GI50 [17]: 1.65 µM | GI50 [18]: 0.487 µM | LC50 [19]: 7.68 µM | LC50 [20]: > 100 µM | GI50 [21]: 0.73 µM | LC50 [22]: 44.9 µM | LC50 [23]: 58.3 µM | GI50 [24]: 1.24 µM | LC50 [25]: 3.85 µM | LC50 [26]: 6.61 µM | GI50 [27]: 0.427 µM | LC50 [28]: 5.17 µM | LC50 [31]: 40.9 µM | GI50 [32]: 1.82 µM | GI50 [33]: 1.73 µM | LC50 [34]: 8.48 µM | GI50 [35]: 2.41 µM | GI50 [36]: 4.06 µM | GI50 [37]: 1.08 µM | LC50 [38]: 5.66 µM | LC50 [39]: > 100 µM | LC50 [40]: 38.3 µM | LC50 [41]: > 100 µM | GI50 [42]: 2.38 µM | GI50 [43]: 3.12 µM | GI50 [44]: 0.827 µM | GI50 [45]: 1.52 µM | GI50 [46]: 1.33 µM | GI50 [47]: 0.728 µM | LC50 [48]: > 100 µM | LC50 [49]: > 100 µM | GI50 [51]: 0.816 µM | LC50 [52]: 22.1 µM | LC50 [53]: > 100 µM
